According to ChEMBL document CHEMBL1212858, “New bioactive halenaquinone derivatives from South Pacific marine sponges of the genus Xestospongia” (Bioorg Med Chem, 2010):
Structures can show the parent of a compound that is named as a salt.

How the values were obtained:
[1] = target: Protein farnesyltransferase (Homo sapiens, UniProt P49354+P49356); assay: Inhibition of human FTase after 15 mins by fluorimetric analysis; assay type: protein-complex assay
Procedure, shortened: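 Partially purified human FTase (1.5 mg/mL, 5 µL per 1 mL peptide solution) with dansyl-GCVLS peptide in Tris/HCl pH 7.5 buffer with DTT, MgCl2, ZnCl2 and 0.18% octyl-D-glucopyranoside in place of CHAPS. Inhibitors added from DMSO; started with farnesyl pyrophosphate (10 µM stock). Fluorescence (ex 340/em 486 nm) read 15 min at 30 °C; duplicates, run twice.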

[2] = target: T1, Phospholipase A2 (Apis mellifera, UniProt P00630); assay: Inhibition of bee venom phospholipase A2 after 5 mins by spectrophotometric analysis
T1 sequence (P00630 whole entry): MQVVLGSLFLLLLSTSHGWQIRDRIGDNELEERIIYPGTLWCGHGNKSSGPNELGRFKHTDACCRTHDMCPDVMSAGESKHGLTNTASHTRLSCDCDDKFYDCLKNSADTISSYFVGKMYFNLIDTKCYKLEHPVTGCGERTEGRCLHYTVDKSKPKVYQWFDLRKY
Procedure, shortened: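 Colorimetric assay with Apis mellifera venom PLA2, added as 2 µL of a 1 mg/mL […]. Test material in DMSO was preincubated with the enzyme for 1 h at 25 °C. Substrate solution was then added: L-α-phosphatidylcholine 3.5 mM, phenol red 0.055 mM, NaCl 100 mM, CaCl2 10 mM, Triton 7 mM, pH 7.6. Absorbance at 550 nm was read at 0 and 5 min, in duplicate. Manoalide as positive control.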

[3] = test system: Vero; assay: Cytotoxicity against african green monkey Vero cells assessed as inhibition of [3H]hypoxanthine incorporation after 48 hrs; assay type: cell-based; details: Chlorocebus sabaeus
Procedure, shortened: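 VERO cells (10^5 cells/well) exposed 48 h to serial dilutions in culture medium of a 10 mg/mL DMSO mother solution; growth inhibition by 3H-hypoxanthine incorporation (9.25 kBq/well). Highest concentration tested 20 µg/mL. IC50 read graphically from inhibition-versus-concentration plots; triplicates on three independent occasions, mean ± SEM (n = 3). Doxorubicin positive control.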

[4] = Inhibition of Saccharomyces cerevisiae FTase after 15 mins by fluorimetric analysis
Procedure, shortened: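 Partially purified recombinant yeast FTase (2.2 mg/mL, 0.1 mL per 7.0 mL peptide solution) with dansyl-GCVLS peptide in 53 mM Tris/HCl pH 7.5, 5.8 mM DTT, 6 mM MgCl2, 12 µM ZnCl2, 0.09% CHAPS. Inhibitors added from DMSO; started with farnesyl pyrophosphate (10 µM stock). Fluorescence (ex 340/em 486 nm) followed 15 min at 30 °C; duplicates, run twice.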

[5] = Selectivity ratio of IC50 for african green monkey (Cercopithecus aethiops) Vero cells to IC50 for chloroquine-resistant Plasmodium falciparum FcB1; assay type: ADME, cell-based; details: read-out: Ratio IC50
Procedure, shortened: (§1)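 Compounds were serially diluted from a 10 mg/mL DMSO stock into medium and added to VERO cells (10^5 cells/well) or to synchronised ring-stage P. falciparum (2% haematocrit, 1% parasitaemia). Read-out was 3H-hypoxanthine incorporation, with IC50 read graphically. Triplicates, three independent times; doxorubicin and chloroquine as controls.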

[6] = Selectivity ratio of IC50 for african green monkey (Cercopithecus aethiops) Vero cells to IC50 for chloroquine-sensitive Plasmodium falciparum 3D7; assay type: ADME, cell-based; details: read-out: Ratio IC50; procedure, shortened: as §1
[7] = test system: Plasmodium falciparum; assay: Antiplasmodial activity against chloroquine-sensitive Plasmodium falciparum 3D7 after 48 hrs; assay type: functional, organism-based; details: 3D7, 48 h
Procedure, shortened: (§2)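 Ring-stage P. falciparum cultures synchronised by magnetic purification plus D-sorbitol lysis. Compounds from a 10 mg/mL DMSO mother solution were serially diluted in culture medium and incubated 48 h with parasitised erythrocytes (2% haematocrit, 1% parasitaemia). Growth was followed by 3H-hypoxanthine incorporation (9.25 kBq/well). IC50 was read graphically from inhibition–concentration plots. Triplicates, three independent experiments; chloroquine as positive control.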

[8] = test system: Plasmodium falciparum; assay: Antiplasmodial activity against chloroquine-resistant Plasmodium falciparum FcB1 after 48 hrs; assay type: functional, organism-based; details: FcB1/Columbia; procedure, shortened: as §2

Structure (SMILES) | IC50 [1] [µM] | IC50 [2] [µM] | IC50 [3] [µM] | IC50 [4] [µM] | selectivity ratio [5] | selectivity ratio [6] | IC50 [7] [µM] | IC50 [8] [µM]
C[C@@]12CCC(=O)c3coc(c31)C(=O)c1cc3c(cc12)C(=O)C1=C(C3=O)S(=O)(=O)CCN1 [3-KETOADOCIAQUINONE A] | 4.19 | 140 | > 45 | 1.48 | 5 | 5 | 1.67 | 1.08
C[C@@]12CC[C@H](O)[C@@H]3COC(=C31)C(=O)c1cc3c(cc12)C(=O)CC[C@@H]3O [TETRAHYDROHALENAQUINONE A] | > 30 | 600 | > 58 | > 30 | – | – | > 29 | > 29
C[C@@]12CCC(=O)c3coc(c31)C(=O)c1cc3c(O)ccc(OS(=O)(=O)O)c3cc12 [HALENAQUINOL SULFATE SODIUM] | 21.5 | 1000 | > 48 | 16.1 | – | – | > 24 | > 24
CC1=CCCC2(C)C1=C(O)C(=O)c1cc3c(cc12)C(=O)C=CC3=O (stereo unspecified) [ORHALQUINONE] | 0.41 | 1570 | > 62 | 0.4 | 5 | 5 | 10.9 | 9.22
CO[C@]12OC(O)C3=C1[C@@](C)(CCC3=O)c1cc3c(OS(=O)(=O)O)ccc(O)c3cc1C2=O (stereo partly specified) [XESTOSAPROL C METHYLACETAL] | 4.34 | 570 | > 42 | 6.71 | – | – | > 21 | > 21
C[C@@]12CCC(=O)c3coc(c31)C(=O)c1cc3c(cc12)C(=O)C1=C(NCCS1(=O)=O)C3=O [3-KETOADOCIAQUINONE B] | 9.27 | 105 | > 45 | 3.75 | 5 | 5 | 4.12 | 3.89
C[C@@]12CC[C@H](O)[C@@H]3COC(=C31)C(=O)c1cc3c(cc12)C(O)CCC3=O (stereo partly specified) [XESTOSAPROL A] | > 30 | 1000 | > 58 | > 30 | – | – | > 29 | > 29
COc1cccc2c1C(=O)c1c(O)c3c(c(O)c1C2=O)C[C@@](O)(C(=O)CO)C[C@@H]3O[C@H]1C[C@H](N)[C@H](O)[C@H](C)O1 [DOXORUBICIN] | – | – | 5.12 | – | – | – | – | –
CC1=C(CC/C(C)=C/CCC2=CC[C@H](C3=CC(=O)O[C@H]3O)O[C@H]2O)C(C)(C)CCC1 [MANOALIDE] | – | 0.5 | – | – | – | – | – | –
C[C@@]12CCC(=O)c3coc(c31)C(=O)c1cc3c(cc12)C(=O)C=CC3=O [HELENAQUINONE] | 0.93 | 3.7 | > 60 | 1.57 | – | – | > 30 | > 30
